Test results taken from PubChem BioAssay AID651583 (The Scripps Research Institute Molecular Screening Center, 2012).
Active and inactive are the calls of the source.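 Rule for the calls: active = Toxic to Huh-7.5 liver cells, with CC50, the dose killing half the cells, at most 24 µM; inactive = CC50 above 24 µM.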

test system: Huh-7.5 viability, XTT absorbance; assay: viability loss in Huh-7.5 hepatoma cells – cell-based, XTT absorbance, powder samples, cytotoxicity control for HCV core dimerization inhibitor project, late-stage follow-up (AID 651583)
Procedure, shortened: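 Material – Huh-7.5 cell line, viability by mitochondrial dehydrogenase activity · Replication – triplicate wells per concentration · Measure – CC50 from four-parameter sigmoidal fit of % inhibition versus DMSO · Benchmarks – DMSO control, cell-free compound blanks · Times – 72 h compound exposure at 37 °C · Technique – XTT-PMS absorbance, 450/650 nm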

Structure (SMILES)	CC50
Cc1ccc(Cc2c(C)nc3nc(SCC(=O)NCCN4CCCN(S(C)(=O)=O)CC4)nn3c2C)cc1	193 µM (inactive)
Cc1ccc(Cc2c(C)nc3nc(SCC(=O)NCCN4CCOCC4)nn3c2C)cc1	> 12 µM (inactive)
Cc1ccc(Cc2c(C)nc3nc(SCC(=O)NCCN4CCN(Cc5ccc(Cl)cc5)CC4)nn3c2C)cc1	> 4 µM (inactive)
Cc1ccc(Cc2c(C)nc3nc(SCC(=O)NCCN4CCCN(S(=O)(=O)c5ccc(C)cc5)CC4)nn3c2C)cc1	13.8 µM
Cc1ccc(Cc2c(C)nc3nc(SCC(=O)NCCN4CCN(CCc5ccccc5)CC4)nn3c2C)cc1	> 36 µM (inactive)
Cc1ccc(Cc2c(C)nc3nc(SCC(=O)NCCN4CCCCCC4)nn3c2C)cc1	42.6 µM (inactive)
Cc1ccc(Cc2c(CCc3ccccc3)nc3nc(SC(Cc4ccccc4)C(=O)NCCN4CCOCC4)nn3c2C)cc1 (stereo unspecified)	22.1 µM
Cc1ccc(Cc2c(C)nc3nc(SCC(=O)NCCN4CCN(Cc5ccc(F)cc5)CC4)nn3c2C)cc1	180 µM (inactive)
Cc1ccc(Cc2c(C)nc3nc(SCC(=O)NCCN4CCCN(S(=O)(=O)c5ccccc5)CC4)nn3c2C)cc1	9.51 µM
Cc1ccc(Cc2c(C)nc3nc(SCC(=O)NCCN4CCNCC4)nn3c2C)cc1	33.8 µM (inactive)
Cc1ccc(Cc2c(C)nc3nc(SCC(=O)NCCN4CCN(S(=O)(=O)c5ccccc5)CC4)nn3c2C)cc1	37.6 µM (inactive)
